The full list was thinned out, with hits kept by preference.
L major viab = inhibitors of Leishmania major promastigote growth; Leishmania major promastigotes, resazurin fluorescence viability; hit rate 9% among 200,000; inhibition, % at 10 µM;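 further: promastigotes grown with compound for 44 hours at 28 °C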
G6PDH CS = counter-screen for G6PDH assay hits: L. mesenteroides G6PDH inhibition; AID 1020; hit rate 0.12% among 200,000; inhibition, % at 5 µM; Purified L. mesenteroides G6PDH, diaphorase/resazurin coupled fluorescence, 45 min
Diaph inh CS = diaphorase inhibition or chemical oxidation counter-screen | diaphorase resazurin-to-resorufin fluorescence, NADH, 16 min; bacterial (C. kluyveri) enzyme, not human | inhibition, % at 20 µM | hit rate 0.69% among 190,000 | AID 1217;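 active means primary screen inhibition at 20 µM above a set limit, cut at about 50% in these data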
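Benchmarks: positive control wells lacking NADH, neutral wells with DMSO only. System: bacterial diaphorase enzyme (C. kluyveri). Input: 0.14 U/mL diaphorase, enzyme working solution. Detection: resorufin fluorescence, excitation 544 nm, emission 590 nm. Times: 16-min room-temperature incubation before reading.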
Diaphorase act = counter-screen for diaphorase-based assays: diaphorase activators and chemical reducers; Diaphorase/resazurin coupled assay, resorufin fluorescence, 16 min; stronger effect = higher value; 1 = vehicle wells, 0 = NADH-free wells; activation factor at 20 µM; hit rate 0.005% among 190,000; AID 1229;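 active means diaphorase activity raised at least twofold by the compound at 20 µM; inactive means activation factor below 2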
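Assay system: Purified diaphorase enzyme from Clostridium kluyveri | Amount: Enzyme 0.07 U/mL final | Dosing: Compound 20 µM once, DMSO 1% | Timing: 16 min reaction at room temperature | Detection: Fluorescence, excitation 544 nm and emission 590 nm | Evaluation: Higher resorufin formation from activation or reduction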
DTT redox prof = compounds producing H2O2 with reducing agent – biochemical, NIH compound library profiling, artefact control for MLSCN library redox annotation, primary screen | DTT-dependent redox cycling H2O2, phenol red/HRP absorbance; 100% = 100 µM peroxide control, 0% = buffer | hit rate 0.03% among 200,000 | activation, % at 10 µM;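 active means activation of at least 50% relative to the plate's high and low controls in the primary single-dose screen; inactive means activation below 50%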;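 further: compound incubated with DTT at 0.8 mM final as the reducing agent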
PfGluPho inh = PfG6PD (Plasmodium falciparum) enzyme inhibition; inhibition, % at 20 µM; PfGluPho enzyme, NADPH resazurin-diaphorase fluorescence; AID 504690; hit rate 0.78% among 350,000;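 active means inhibition reaching at least a set limit at 20 µM in the primary screen, cut at about 59% in these data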
Large screens that a line does not name were inactive. Unless noted, no stated cut-off is given here; in the data, active means inhibition above about 50%; inactive means the rest.

C#CCSc1nnc(CSc2nc3ccccc3s2)n1-c1ccccc1	L major viab 50
CC(=O)N1CCN(c2ccc(NC(=O)C(C)Oc3ccc(Cl)cc3Cl)cc2)CC1 (centres undefined)	none
CCN(CC)c1ccc(/C=N/NC(=S)NC)c(O)c1	L major viab 83
CC(=O)Nc1ccc([C@H]2[C@H](C)CC[C@H]3C(=O)N4[C@@H](CC[C@@H](C)[C@@H]4c4ccc(NC(C)=O)cc4)C(=O)N32)cc1	none (no result: PfGluPho inh)
O=[N+]([O-])c1cc(S(=O)(=O)NCCN2CCOCC2)ccc1Sc1nnnn1-c1ccccc1	L major viab 86
O=C(Nc1nnc(SCC(=O)N2CCCc3ccccc32)s1)c1cccc2ccccc12	L major viab 95.6
Clc1ccc(SCCOCCN2CCOCC2)cc1	none (no result: L major viab, G6PDH CS, Diaph inh CS, Diaphorase act, DTT redox prof)
N#C/C(=C\c1cccc([N+](=O)[O-])c1)C(=O)NCc1cccnc1	none
O=C(Cn1nc(Cc2cccnc2)c2ccccc2c1=O)N1CCN(C(=O)c2ccco2)CC1	L major viab 73
CCOc1cc2c(cc1OC)C(NC(=O)c1ccco1)CC2=O (centres undefined)	none (no result: L major viab, G6PDH CS, Diaph inh CS, Diaphorase act, DTT redox prof)
C[N+](C)=C1SCC(C)(/C=N/O)S1 (centres undefined)	none (no result: L major viab, G6PDH CS, Diaph inh CS, Diaphorase act, DTT redox prof)
Cc1ccc(N2CCN(S(=O)(=O)c3ccc(F)c(C)c3)CC2)c(C)c1	none
CC1CCN(C(=O)c2ccccc2SCC(=O)NCC2CCCCC2)CC1	none (no result: L major viab, G6PDH CS, Diaph inh CS, Diaphorase act, DTT redox prof)
Cc1cccc(C)c1Nc1n[nH]c(=S)s1	none (no result: L major viab, G6PDH CS, Diaph inh CS, Diaphorase act, DTT redox prof)
NC(=O)c1csc(-c2ccncc2)n1	none
COc1ccc(COc2cc(-c3cccc(OC)c3)nc3ccc(NC(C)=O)cc23)cc1	none
CCc1ccc([C@@H]2C[C@H]3CN(Cc4ccccc4OC)C(=O)[C@]34CCCN24)cc1	none
Cc1cccc(/C=N\Nc2nnc(-c3ccccc3)c(=O)[nH]2)c1	L major viab 68
COc1ccc(-c2ccc(/C=N/NC(=O)c3cccnc3)o2)c([N+](=O)[O-])c1	L major viab 75
O=C(NNc1c2ccccc2nc2ccccc12)c1ccc(O)cc1O	L major viab 99.3
CC[N+]1(C)CC2CCC(C)(C1)C2(C)C (centres undefined)	none
C#Cc1ccc([C@H]2C=C(C(=O)N3CCN(Cc4ccc5c(c4)OCO5)CC3)O[C@@H](OCC)[C@@H]2CCCO)cc1	Diaph inh CS 55
COC(=O)c1sccc1NC(=S)N1CC(C)CC(C)C1 (centres undefined)	none
Cc1ccc(N2C(=O)NC(NS(=O)(=O)c3ccccc3)(C(F)(F)F)C2=O)cc1C (centres undefined)	none (no result: L major viab, G6PDH CS, Diaph inh CS, Diaphorase act, DTT redox prof)
COc1ccc(NS(=O)(=O)c2cccc(NC(=O)CCC(=O)c3ccc(Cl)cc3)c2)cc1	L major viab 79.5
CC1c2ccccc2SC(CCCN(C)C)c2ccccc21 (centres undefined)	L major viab 100
Cc1ccc(C2(CCNS(=O)(=O)c3ccc(C)cc3)CCOC(C(C)C)C2)cc1 (centres undefined)	L major viab 63
Cc1ccc(C(=O)N/C(=C\c2ccc(C(C)C)cc2)C(=O)NCCCN2CCOCC2)cc1	L major viab 67
CN(Cc1ccc(Cl)c(Cl)c1)C(=O)C1CC(=O)N(c2ccc3c(c2)OCCO3)C1 (centres undefined)	none (no result: L major viab, G6PDH CS, Diaph inh CS, Diaphorase act, DTT redox prof)
Cc1c(C)n(Cc2ccccc2)c2ccc(C(=O)OCCCN(C)C)cc12	L major viab 100
C[C@H](CO)N1C[C@H](C)[C@H](CN(C)Cc2ccncc2)Oc2ccc(NC(=O)Nc3ccc(C(F)(F)F)cc3)cc2CC1=O	none (no result: L major viab, G6PDH CS, Diaph inh CS, Diaphorase act, DTT redox prof)
N#C/C(=N\Nc1ccccc1)C(=N)N1CCCCC1	L major viab 90
COc1ccccc1N(CC(=O)NC1CCCC1)C(=O)c1oc(C(C)(C)C)cc1C	L major viab 62
O=C(NCc1cc(C(F)(F)F)cc(C(F)(F)F)c1)C1CC(c2ccccc2[N+](=O)[O-])=NO1 (centres undefined)	L major viab 88
CC1(C)C2CCC1(C)C1(C2)NC(=O)c2ccccc2O1 (centres undefined)	none
Cc1nc2ccccc2n1/N=C/c1ccc([N+](=O)[O-])s1	L major viab 100
COc1cccc(C2=Nn3c(nnc3-c3ccccc3O)SC2)c1	none
Cc1ccc(S(=O)(=O)N2CCN(C(=O)c3ccc(N4CCCC4)c([N+](=O)[O-])c3)CC2)cc1	none (no result: L major viab, G6PDH CS, Diaph inh CS, Diaphorase act, DTT redox prof)
Cc1cccc(NC(=S)N(CCN(C)C)Cc2cc3cc(C)ccc3[nH]c2=O)c1	none
COCCN(C(=S)Nc1cccc(C)c1)C(C)c1cccnc1 (centres undefined)	L major viab 63.9
CCCCn1c(=O)[nH]c(=O)c2c1nc(-c1ccc(CC)c([N+](=O)[O-])c1)n2C	L major viab 84.1 (no result: PfGluPho inh)
CC1=NN(c2ccc(F)cc2)C(=O)C1C(c1cccc(O)c1)c1c(C)[nH]n(-c2ccc(F)cc2)c1=O (centres undefined)	L major viab 72
Nc1ccc(CSc2ccc(Cl)cc2)c(Cl)c1	none (no result: L major viab, G6PDH CS, Diaph inh CS, Diaphorase act, DTT redox prof)
Cc1nn(Cc2ccccc2)c(C)c1NC(=O)c1ccc([N+](=O)[O-])cc1[N+](=O)[O-]	L major viab 63
COc1ccc(NC(=O)/C(=C/c2ccc(OC(C)=O)c(OC)c2)NC(C)=O)cc1	none
COc1ccc(CNCc2cccc(Cl)c2)cc1	L major viab 66
N=c1c2ccccc2nc2n1CCCCCCCCCCC2	none (no result: L major viab, G6PDH CS, Diaph inh CS, Diaphorase act, DTT redox prof)
Oc1c(N=NC(=S)Nc2ccccc2F)c2ccccc2n1Cc1ccc(Cl)cc1	L major viab 96
O=c1[nH]c(N/N=C/c2cc3c(cc2[N+](=O)[O-])OCO3)nc2ccccc12	none (no result: L major viab, G6PDH CS, Diaph inh CS, Diaphorase act, DTT redox prof)
COc1cc(/C=C/c2cccc[n+]2C)ccc1OCC(=O)Nc1ccccc1C	none (no result: L major viab, G6PDH CS, Diaph inh CS, Diaphorase act, DTT redox prof)
CSc1ccc(CN2CCN(CCC(C)C)C(CCO)C2)cc1 (centres undefined)	L major viab 78
Cc1cc(Cl)n2nc(C)c(-c3ccc(Cl)cc3)c2n1	none
CC(NC(=O)COC(=O)c1ccc([N+](=O)[O-])o1)c1ccccc1 (centres undefined)	none (no result: L major viab, G6PDH CS, Diaph inh CS, Diaphorase act, DTT redox prof)
CCOc1ccc(-n2c(-c3ccccc3)c[n+]3c2CCCCC3)cc1	L major viab 100.3
Cc1ccc2nc(-c3ccncc3)c(Nc3ccccc3)n2c1	L major viab 97
COc1cccc(/C=N/NC(=O)c2nc(-c3ccccc3)cc(-c3ccccc3)n2)c1O	L major viab 99.8
COC(=O)c1cccc(NS(=O)(=O)c2cccs2)c1C	none
COc1ccc(CCn2c(-c3cc([N+](=O)[O-])cc([N+](=O)[O-])c3)nc3nc4ccccc4nc32)cc1OC	L major viab 79.7
C=CCCCCCCCCC(=O)Nc1c[nH]c(=O)[nH]c1=O	L major viab 93
O=C(CCNC(=O)c1ccccc1Cl)Nc1nc(-c2ccc3ccccc3c2)cs1	L major viab 80.0 (no result: DTT redox prof)
Cc1ccc(CSCC(=O)N(CCC(C)C)c2c(N)n(Cc3ccccc3)c(=O)[nH]c2=O)cc1	none (no result: L major viab, G6PDH CS, Diaph inh CS, Diaphorase act, DTT redox prof)
COc1ccccc1OCC(=O)Nc1ccccc1C(=O)N1CCCCC1	none (no result: L major viab, G6PDH CS, Diaph inh CS, Diaphorase act, DTT redox prof)
CCC(C)C(=O)Nc1nc(C)c(-c2csc(Nc3cc(OC)ccc3OC)n2)s1 (centres undefined)	L major viab 57

From PubChem
